The text below walks through data of ChEMBL document CHEMBL4334471, “Discovery of 1,8-disubstituted-[1,2,3]triazolo[4,5-c]quinoline derivatives as a new class of Hippo signaling pathway inhibitors” (Bioorg Med Chem Lett, 2019).

The target in experiment [1] is Protein kinase C epsilon type (Homo sapiens) (UniProt Q02156). Description: Inhibition of recombinant human PKCepsilon (2 to end residues) assessed as residual activity at 10 uM using ERMRPRKRQGSVRRRV as substrate incubated for 40 mins in presence of [gamma33P]ATP by scintillation counting based radiometry assay relative to control.
Experiment [2] deals with Macrophage-stimulating protein receptor (Homo sapiens) (UniProt Q04912). Description: Inhibition of recombinant human Ron (983 to end residues) assessed as residual activity at 10 uM using GGMEDIYFEFMGGKKK as substrate incubated for 40 mins in presence of [gamma33P]ATP by scintillation counting based radiometry assay relative to control.
For another experiment, the species on record is Homo sapiens. Description: Inhibition of recombinant human MARK1 T20S mutant (2 to end residues) assessed as residual activity at 10 uM using KKKVSRSGLYRSPSMPENLNRPR as substrate incubated for 40 mins in presence of [gamma-33ATP by scintillation counting based radiometry assay relative to control.
The target of experiment [3] is Serine/threonine-protein kinase TAO1 (Homo sapiens) (UniProt Q7L7X3). Nature of the experiment: Inhibition of recombinant human TAO1 (1 to 327 residues) assessed as residual activity at 10 uM using myelin basic protein as substrate incubated for 40 mins in presence of [gamma33P]ATP by scintillation counting based radiometry assay relative to control.
For a further experiment, the species on record is Mus musculus. Nature of the experiment: Inhibition of recombinant full length mouse PI3K p110/p85 E545K mutant assessed as residual activity at 10 uM using phosphatidylinositol-4, 5-bisphosphate as substrate incubated for 40 mins in presence of [gamma33P]ATP by scintillation counting based radiometry assay relative to control.
The target of experiment [4] is Serine/threonine-protein kinase 17B (Homo sapiens) (UniProt O94768). Description: Inhibition of recombinant human DRAK2 assessed as residual activity at 10 uM using KKRPQRRYSNVF as substrate at 120 mins in presence of [gamma-33ATP] by scintillation counting based radiometry assay relative to control.
In experiment [5] the target is Dual specificity mitogen-activated protein kinase kinase 6 (Homo sapiens) (UniProt P52564). Description: Inhibition of recombinant human MKK6 assessed as residual activity at 10 uM by scintillation counting based radiometry assay relative to control.
Experiment [6] deals with CDK6/cyclin D3 (Homo sapiens) (UniProt P30281+Q00534). Description: Inhibition of recombinant full length human CDK6/cyclinD3 assessed as residual activity at 10 uM using histone H1 as substrate incubated for 40 mins in presence of [gamma-33ATP] by scintillation counting based radiometry assay relative to control. In kind it is protein-complex assay.
For experiment [7], the target named is Leukocyte tyrosine kinase receptor (Homo sapiens) (UniProt P29376). Nature of the experiment: Inhibition of recombinant human LTK (450 to end residues) assessed as residual activity at 10 uM using GEEPLYWSFPAKK as substrate after 40 mins in presence of [gamma-33ATP] by scintillation counting based radiometry assay relative to control.
The subject of experiment [8] is Ribosomal protein S6 kinase beta-1 (Homo sapiens), P23443 [T412E]. Description: Inhibition of recombinant human p70S6K T412E mutant (1 to 421 residues) assessed as residual activity at 10 uM using KKRNRTLTV as substrate measured after 40 mins in presence of [gamma33P]ATP by scintillation counting based radiometry assay relative to control.
Experiment [9] has as its target Serine/threonine-protein kinase 38-like (Homo sapiens) (UniProt Q9Y2H1). Description: Inhibition of recombinant human NDR2 (83 to end residues) assessed as residual activity at 10 uM using RSRSRSRSRSRSRSR as substrate measured after 40 mins in presence of [gamma33P]ATP by scintillation counting based radiometry assay relative to control.
In experiment [10] the target is Casein kinase I isoform gamma-2 (Homo sapiens) (UniProt P78368). Description: Inhibition of recombinant human CK1gamma2 (18 to end residues) assessed as residual activity at 10 uM using KRRRALS(p)VASLPGL as substrate incubated for 40 mins in presence of [gamma-33ATP] by scintillation counting based radiometry assay relative to control.
Experiment [11] concerns the target CDK2/Cyclin A1 (Homo sapiens) (UniProt P24941+P78396). Description: Inhibition of recombinant full length human CDK2/CyclinA assessed as residual activity at 10 uM using Histone H1 as substrate incubated for 40 mins in presence of [gamma-33ATP] by scintillation counting based radiometry assay relative to control. Type of experiment: protein-complex assay.
Experiment [12] deals with CDK12/Cyclin K (Homo sapiens) (UniProt O75909+Q9NYV4). Nature of the experiment: Inhibition of recombinant full length human CDK12/cyclinK assessed as residual activity at 10 uM using RSRSRSRSRSRSR as substrate incubated for 40 mins in presence of [gamma-33ATP] by scintillation counting based radiometry assay relative to control. In kind it is protein-complex assay.
In experiment [13] the target is Mitogen-activated protein kinase kinase kinase 2 (Homo sapiens) (UniProt Q9Y2U5). Nature of the experiment: Inhibition of recombinant full length human MEKK2 assessed as residual activity at 10 uM using myelin basic protein as substrate incubated for 40 mins in presence of [gamma-33ATP by scintillation counting based radiometry assay relative to control.
Another experiment concerns A549. Nature of the experiment: Inhibition of hippo signalling protein in human A549 cells assessed as increase in CTGF mRNA expression level incubated for 24 hrs by qRT-PCR analysis. In kind it is cell-based. An outline of the steps:
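A549-CTGF cells were exposed to compound or 0.1% DMSO for 24 h before total RNA extraction. Endogenous CTGF mRNA was quantified by real-time PCR. Data were mean ± SEM (n=4) and compared by Student's t-test.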
(In qPCR the cycle at which signal appears reflects the starting amount.)

The target in experiment [14] is Ribosomal protein S6 kinase alpha-1 (Homo sapiens) (UniProt Q15418). Nature of the experiment: Inhibition of recombinant full length human Rsk1 assessed as residual activity at 10 uM using KKKNRTLSVA as substrate incubated for 40 mins in presence of [gamma33P]ATP by scintillation counting based radiometry assay relative to control.
For experiment [15], the target named is MAP kinase-interacting serine/threonine-protein kinase 2 (Homo sapiens) (UniProt Q9HBH9). Description: Inhibition of recombinant human MNK2 assessed as residual activity at 10 uM using myelin basic protein as substrate incubated for 40 mins in presence of [gamma-33ATP by scintillation counting based radiometry assay relative to control.
For experiment [16], the target named is Ribosomal protein S6 kinase alpha-4 (Homo sapiens) (UniProt O75676). Description: Inhibition of recombinant human MSK2 (2 to end residues) assessed as residual activity at 10 uM using GRPRTSSFAEGKK as substrate incubated for 40 mins in presence of [gamma-33ATP by scintillation counting based radiometry assay relative to control.
For experiment [17], the target named is Serine/threonine-protein kinase SIK3 (Homo sapiens) (UniProt Q9Y2K2). Description: Inhibition of recombinant human SIK3 (1 to 307 residues) assessed as residual activity at 10 uM using KKKVSRSGLYRSPSMPENLNRPR as substrate incubated for 40 mins in presence of [gamma33P]ATP by scintillation counting based radiometry assay relative to control.
Experiment [18] concerns Mast/stem cell growth factor receptor Kit (Homo sapiens), P10721 [D816H]. Description: Inhibition of recombinant human C-Kit D816H mutant (544 to end residues) assessed as residual activity at 10 uM poly(Glu, Tyr) 4:1 as substrate incubated 40 mins in presence of [gamma-33ATP] by scintillation counting based radiometry assay relative to control.
Chain of Mast/stem cell growth factor receptor Kit (Homo sapiens), P10721 [D816H] (P10721 whole entry D816H): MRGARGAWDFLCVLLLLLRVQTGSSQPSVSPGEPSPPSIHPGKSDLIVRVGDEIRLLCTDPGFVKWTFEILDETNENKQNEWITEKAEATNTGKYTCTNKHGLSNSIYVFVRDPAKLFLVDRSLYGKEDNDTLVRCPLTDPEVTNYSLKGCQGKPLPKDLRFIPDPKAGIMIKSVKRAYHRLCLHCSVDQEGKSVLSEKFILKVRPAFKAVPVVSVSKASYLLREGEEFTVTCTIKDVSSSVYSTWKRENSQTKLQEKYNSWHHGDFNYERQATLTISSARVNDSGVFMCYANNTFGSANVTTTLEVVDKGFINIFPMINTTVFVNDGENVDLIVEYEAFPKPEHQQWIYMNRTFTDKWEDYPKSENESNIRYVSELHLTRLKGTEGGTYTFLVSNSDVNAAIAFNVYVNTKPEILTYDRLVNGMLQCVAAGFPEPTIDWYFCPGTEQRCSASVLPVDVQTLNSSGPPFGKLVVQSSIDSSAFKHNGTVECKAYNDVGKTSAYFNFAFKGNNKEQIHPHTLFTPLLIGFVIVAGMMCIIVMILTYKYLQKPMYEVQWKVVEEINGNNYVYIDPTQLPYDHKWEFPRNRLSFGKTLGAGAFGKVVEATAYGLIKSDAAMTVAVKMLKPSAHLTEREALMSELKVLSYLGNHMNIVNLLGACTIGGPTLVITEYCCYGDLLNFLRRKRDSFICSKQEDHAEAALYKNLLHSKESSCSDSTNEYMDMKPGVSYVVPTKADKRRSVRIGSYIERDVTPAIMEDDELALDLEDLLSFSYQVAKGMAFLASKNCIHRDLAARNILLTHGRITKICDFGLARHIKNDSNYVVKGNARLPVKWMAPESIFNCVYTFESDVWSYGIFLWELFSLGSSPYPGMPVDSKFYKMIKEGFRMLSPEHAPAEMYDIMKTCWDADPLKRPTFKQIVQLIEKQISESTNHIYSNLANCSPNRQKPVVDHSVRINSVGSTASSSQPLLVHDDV

Chain of Serine/threonine-protein kinase 38-like (Homo sapiens) (Q9Y2H1 2-464 limits assumed): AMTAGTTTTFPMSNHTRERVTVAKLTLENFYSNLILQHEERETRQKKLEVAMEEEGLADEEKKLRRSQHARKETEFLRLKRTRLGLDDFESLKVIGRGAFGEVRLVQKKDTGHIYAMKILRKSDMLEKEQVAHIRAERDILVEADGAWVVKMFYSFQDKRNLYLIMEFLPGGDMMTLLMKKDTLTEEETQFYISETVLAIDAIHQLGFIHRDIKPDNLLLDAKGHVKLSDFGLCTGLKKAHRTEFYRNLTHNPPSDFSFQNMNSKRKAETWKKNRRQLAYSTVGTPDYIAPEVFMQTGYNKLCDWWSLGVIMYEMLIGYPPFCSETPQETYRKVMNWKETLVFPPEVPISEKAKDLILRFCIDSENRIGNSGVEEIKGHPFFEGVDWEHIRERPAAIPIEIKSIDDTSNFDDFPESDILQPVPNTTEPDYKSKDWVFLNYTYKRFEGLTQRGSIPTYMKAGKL
Chain of Dual specificity mitogen-activated protein kinase kinase 6 (Homo sapiens) (P52564 whole entry): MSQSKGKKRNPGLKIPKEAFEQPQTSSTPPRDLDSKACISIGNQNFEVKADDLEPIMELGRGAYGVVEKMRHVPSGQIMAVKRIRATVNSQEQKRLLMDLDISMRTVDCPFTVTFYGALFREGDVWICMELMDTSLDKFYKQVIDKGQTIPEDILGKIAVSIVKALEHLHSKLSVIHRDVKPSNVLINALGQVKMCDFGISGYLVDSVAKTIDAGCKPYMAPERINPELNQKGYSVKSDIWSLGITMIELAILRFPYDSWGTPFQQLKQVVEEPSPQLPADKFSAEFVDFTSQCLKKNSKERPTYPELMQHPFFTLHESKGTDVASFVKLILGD
Chain of Serine/threonine-protein kinase TAO1 (Homo sapiens) (Q7L7X3 whole entry, the tested form may be a part): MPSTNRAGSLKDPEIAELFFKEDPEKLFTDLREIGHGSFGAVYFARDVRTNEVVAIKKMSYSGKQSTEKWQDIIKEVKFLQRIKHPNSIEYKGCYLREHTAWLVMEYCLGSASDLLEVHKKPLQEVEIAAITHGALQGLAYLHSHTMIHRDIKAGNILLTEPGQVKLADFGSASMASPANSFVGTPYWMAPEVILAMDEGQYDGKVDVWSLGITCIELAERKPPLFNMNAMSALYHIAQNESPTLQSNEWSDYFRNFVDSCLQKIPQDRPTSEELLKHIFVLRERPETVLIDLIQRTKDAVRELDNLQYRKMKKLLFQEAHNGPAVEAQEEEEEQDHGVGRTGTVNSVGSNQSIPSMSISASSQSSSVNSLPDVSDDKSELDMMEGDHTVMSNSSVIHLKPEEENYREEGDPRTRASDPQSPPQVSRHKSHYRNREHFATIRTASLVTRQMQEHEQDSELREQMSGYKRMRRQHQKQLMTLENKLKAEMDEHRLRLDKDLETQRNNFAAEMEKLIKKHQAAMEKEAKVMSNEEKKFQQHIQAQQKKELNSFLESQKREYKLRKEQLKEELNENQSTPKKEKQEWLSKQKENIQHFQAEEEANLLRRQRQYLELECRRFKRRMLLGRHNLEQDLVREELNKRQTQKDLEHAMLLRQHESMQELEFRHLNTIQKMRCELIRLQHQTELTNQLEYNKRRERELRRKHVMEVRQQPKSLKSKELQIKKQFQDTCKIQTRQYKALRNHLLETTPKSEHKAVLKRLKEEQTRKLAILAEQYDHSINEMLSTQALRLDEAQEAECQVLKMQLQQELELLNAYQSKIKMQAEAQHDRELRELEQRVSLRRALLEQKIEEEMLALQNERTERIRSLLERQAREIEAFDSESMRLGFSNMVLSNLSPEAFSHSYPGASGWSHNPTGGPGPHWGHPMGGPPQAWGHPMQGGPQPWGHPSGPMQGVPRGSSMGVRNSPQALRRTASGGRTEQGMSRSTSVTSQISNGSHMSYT
Chain of Ribosomal protein S6 kinase alpha-4 (Homo sapiens) (O75676 whole entry, looked up, the tested form may be a part): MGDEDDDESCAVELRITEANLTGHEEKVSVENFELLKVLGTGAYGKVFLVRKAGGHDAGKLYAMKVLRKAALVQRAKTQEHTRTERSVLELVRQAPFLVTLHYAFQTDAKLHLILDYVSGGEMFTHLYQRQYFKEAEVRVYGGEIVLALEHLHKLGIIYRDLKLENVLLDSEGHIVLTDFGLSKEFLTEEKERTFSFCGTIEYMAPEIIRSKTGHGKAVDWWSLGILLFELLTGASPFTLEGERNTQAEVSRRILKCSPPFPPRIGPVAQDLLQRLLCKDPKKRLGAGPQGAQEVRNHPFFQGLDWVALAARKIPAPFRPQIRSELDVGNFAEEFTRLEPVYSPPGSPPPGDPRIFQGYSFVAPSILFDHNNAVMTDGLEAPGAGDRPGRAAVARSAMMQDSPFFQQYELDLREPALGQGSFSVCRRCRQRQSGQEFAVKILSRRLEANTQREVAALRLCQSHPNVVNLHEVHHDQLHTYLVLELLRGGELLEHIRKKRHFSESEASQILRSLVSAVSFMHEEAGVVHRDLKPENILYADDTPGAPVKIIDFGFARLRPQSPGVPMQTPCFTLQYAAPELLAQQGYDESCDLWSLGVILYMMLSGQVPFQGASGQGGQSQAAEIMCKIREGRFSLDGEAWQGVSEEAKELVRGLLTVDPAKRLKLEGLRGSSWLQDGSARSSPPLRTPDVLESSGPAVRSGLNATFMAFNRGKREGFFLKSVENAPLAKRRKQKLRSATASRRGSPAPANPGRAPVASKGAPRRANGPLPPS
Chain of Serine/threonine-protein kinase 17B (Homo sapiens) (O94768 whole entry): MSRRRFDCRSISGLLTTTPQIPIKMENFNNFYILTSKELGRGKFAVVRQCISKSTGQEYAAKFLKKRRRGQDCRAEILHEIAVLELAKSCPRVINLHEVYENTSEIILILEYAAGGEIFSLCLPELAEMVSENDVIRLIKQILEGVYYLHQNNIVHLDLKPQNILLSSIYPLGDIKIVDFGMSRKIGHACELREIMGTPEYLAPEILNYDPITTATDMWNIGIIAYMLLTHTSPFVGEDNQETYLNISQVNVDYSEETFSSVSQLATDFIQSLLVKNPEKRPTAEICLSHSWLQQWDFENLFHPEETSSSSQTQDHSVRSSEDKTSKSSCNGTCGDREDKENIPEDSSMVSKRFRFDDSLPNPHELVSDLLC
Chain of Protein kinase C epsilon type (Homo sapiens) (Q02156 whole entry): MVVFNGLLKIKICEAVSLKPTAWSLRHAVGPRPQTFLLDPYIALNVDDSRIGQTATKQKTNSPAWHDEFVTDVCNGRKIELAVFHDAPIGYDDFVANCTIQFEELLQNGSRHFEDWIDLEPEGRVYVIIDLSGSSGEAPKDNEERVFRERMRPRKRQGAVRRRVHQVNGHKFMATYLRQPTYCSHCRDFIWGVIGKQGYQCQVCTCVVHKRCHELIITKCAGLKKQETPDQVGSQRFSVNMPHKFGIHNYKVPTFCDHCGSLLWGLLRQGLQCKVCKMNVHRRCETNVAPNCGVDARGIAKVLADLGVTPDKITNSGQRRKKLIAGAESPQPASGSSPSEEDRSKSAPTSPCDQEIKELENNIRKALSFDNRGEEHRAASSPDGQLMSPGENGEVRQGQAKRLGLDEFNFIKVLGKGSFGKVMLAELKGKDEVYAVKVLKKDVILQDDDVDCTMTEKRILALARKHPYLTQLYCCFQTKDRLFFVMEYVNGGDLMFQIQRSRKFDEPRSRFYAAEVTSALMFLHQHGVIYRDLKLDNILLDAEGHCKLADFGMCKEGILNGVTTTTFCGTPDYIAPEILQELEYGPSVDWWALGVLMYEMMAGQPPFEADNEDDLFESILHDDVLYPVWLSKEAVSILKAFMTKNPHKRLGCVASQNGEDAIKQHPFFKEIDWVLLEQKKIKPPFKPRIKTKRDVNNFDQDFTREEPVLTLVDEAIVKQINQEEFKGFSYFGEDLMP

Turning to `C[C@@H](c1ccccc1)n1nnc2cnc3ccc(-c4cnc5[nH]ccc5c4)cc3c21`, the Activity in [1] came to 97%; in experiment [2], 79%; in the experiment listed under Homo sapiens, 76%; in experiment [3], 18%; in the experiment listed under Mus musculus it was 1%; in [4], 64%. For the same compound, the Activity in experiment [5] worked out at 109%; in experiment [6], 92%; in experiment [7], 39%; in experiment [8] it was 54%; in experiment [9], 89%; in experiment [10], 73%. Also, the Activity came out at 63% in [11]; 83% in experiment [12]; 107% in experiment [13]; 46% in [14]; 84% in experiment [15]; 58% in experiment [16]. The Activity amounted to 20% in experiment [17] and 8% in experiment [18]. The inhibition entry with A549 was “Dose-dependent effect”.
